Assay results taken from ChEMBL document CHEMBL4196178, “Structure-Based Drug Design of Potent Pyrazole Derivatives against Rhinovirus Replication” (J Med Chem, 2018).
Activity calls are given as the source filed them. The calls are words filed in the database; no cut-off is given here.

Key:
[1] = biological target: T1, VP1 capsid protein (Human rhinovirus sp.) (UniProt Q7T664); assay: Inhibition of Rhinovirus B14 capsid infected in human HeLa Rh cells assessed as number of wells with full cytopathic effect at EC50 concentration after 4th passage measured after 3 days by MTS assay relative to control; format: cell-based; parameters: scale not given: the % may be the effect or the level left
T1 sequence (whole entry): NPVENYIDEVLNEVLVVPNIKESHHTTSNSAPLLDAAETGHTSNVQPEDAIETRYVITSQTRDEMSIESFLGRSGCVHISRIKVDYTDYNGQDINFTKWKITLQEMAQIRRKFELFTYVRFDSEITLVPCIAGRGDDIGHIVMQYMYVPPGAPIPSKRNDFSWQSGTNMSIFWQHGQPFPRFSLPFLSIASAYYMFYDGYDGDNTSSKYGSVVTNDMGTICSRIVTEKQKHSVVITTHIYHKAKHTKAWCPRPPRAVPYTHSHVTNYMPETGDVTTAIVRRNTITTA
Outline: (§1)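 Confluent HeLa cells were infected with wild-type RV-B14 with compound present at 1x, 2x or 4x in vitro EC₅₀, n=4 wells. Supernatant was diluted 1:10 onto fresh HeLa cells with compound, for four passages. Value is percentage of wells with full CPE.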

[2] = Cytotoxicity against human HeLa Rh cells assessed as reduction in cell viability after 3 days by MTS assay; format: cell-based
[3] = tested on: rhinovirus B14; assay: Inhibition of Rhinovirus B14 capsid infected in human HeLa Rh cells assessed as number of wells with full cytopathic effect at 4 times EC50 concentration after 2nd passage measured after 3 days by MTS assay relative to control; format: functional; parameters: scale not given: the % may be the effect or the level left; outline: as §1
[4] = biological target: T1, VP1 capsid protein (Human rhinovirus sp.); assay: Inhibition of Rhinovirus B14 capsid infected in human HeLa Rh cells assessed as number of wells with full cytopathic effect at 2 times EC50 concentration after 3rd passage measured after 3 days by MTS assay relative to control; format: cell-based; parameters: scale not given: the % may be the effect or the level left; outline: as §1
[5] = biological target: T1, VP1 capsid protein (Human rhinovirus sp.); assay: Inhibition of Rhinovirus B14 capsid infected in human HeLa Rh cells assessed as number of wells with full cytopathic effect at EC50 concentration after 2nd passage measured after 3 days by MTS assay relative to control; format: cell-based; parameters: scale not given: the % may be the effect or the level left; outline: as §1
[6] = biological target: T1, VP1 capsid protein (Human rhinovirus sp.); assay: Inhibition of Rhinovirus B14 capsid infected in human HeLa Rh cells assessed as number of wells with full cytopathic effect at EC50 concentration after 1st passage measured after 3 days by MTS assay relative to control; format: cell-based; parameters: scale not given: the % may be the effect or the level left; outline: as §1
[7] = biological target: T1, VP1 capsid protein (Human rhinovirus sp.); assay: Inhibition of Rhinovirus B14 capsid infected in human HeLa Rh cells assessed as reduction in viral replication at 1 uM administered 2 hrs before infection measured after 8 hrs post infection by RT-qPCR analysis; format: cell-based
Outline: (§2)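 HeLa Rh cells adhered overnight, then given 1 µM compound 2 h before, at, or 2, 4 or 6 h after RV-B14 infection. Untreated infected cells served as controls. Cells lysed at 8 h post-infection, DNases heat-inactivated at 75 °C for 15 min. Intracellular viral RNA measured by SYBR one-step qRT-PCR against a gBlock standard series, reported as genome equivalents per sample.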

[8] = biological target: T1, VP1 capsid protein (Human rhinovirus sp.); assay: Inhibition of capsid of VP1 A150V mutant harboring Rhinovirus B14 assessed as reduction of virus induced cytopathic effect at 2 times EC50 concentration after 4th passage measured after 3 days by MTS assay
Outline: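 After four passages of RV-B14 on HeLa cells with compound at 1x, 2x or 4x in vitro EC₅₀ (supernatant transferred 1:10 each passage), virus harvested at passage 4 was sequenced for the VP1 region by Sanger sequencing.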

[9] = biological target: T1, VP1 capsid protein (Human rhinovirus sp.); assay: Inhibition of capsid of VP1 A150V mutant harboring Rhinovirus B14 assessed as reduction of virus induced cytopathic effect at 4 times EC50 concentration after 4th passage measured after 3 days by MTS assay
[10] = biological target: T1, VP1 capsid protein (Human rhinovirus sp.); assay: Inhibition of Rhinovirus B14 capsid infected in human HeLa Rh cells assessed as number of wells with full cytopathic effect at 4 times EC50 concentration after 3rd passage measured after 3 days by MTS assay relative to control; format: cell-based; parameters: scale not given: the % may be the effect or the level left; outline: as §1
[11] = tested on: rhinovirus B14; assay: Antiviral activity against Rhinovirus B14 infected in human HeLa Rh cells assessed as reduction in viral replication at 1 uM administered at >= 2 hrs post infection measured after 8 hrs post infection by RT-qPCR analysis; format: functional, organism-based; outline: as §2
[12] = biological target: T1, VP1 capsid protein (Human rhinovirus sp.); assay: Inhibition of Rhinovirus B14 capsid infected in human HeLa Rh cells assessed as number of wells with full cytopathic effect at 4 times EC50 concentration after 4th passage measured after 3 days by MTS assay relative to control; format: cell-based; parameters: scale not given: the % may be the effect or the level left; outline: as §1
[13] = biological target: T1, VP1 capsid protein (Human rhinovirus sp.); assay: Inhibition of Rhinovirus B14 capsid infected in human HeLa Rh cells assessed as number of wells with full cytopathic effect at EC50 concentration after 3rd passage measured after 3 days by MTS assay relative to control; format: cell-based; parameters: scale not given: the % may be the effect or the level left; outline: as §1
[14] = tested on: rhinovirus B14; assay: Antiviral activity against Rhinovirus B14 infected in human HeLa Rh cells assessed as reduction in viral replication at 1 uM administered at the time of infection measured after 8 hrs post infection by RT-qPCR analysis; format: functional, organism-based; outline: as §2
[15] = biological target: T1, VP1 capsid protein (Human rhinovirus sp.); assay: Inhibition of Rhinovirus B14 capsid infected in human HeLa Rh cells assessed as number of wells with full cytopathic effect at 2 times EC50 concentration after 2nd passage measured after 3 days by MTS assay relative to control; format: cell-based; parameters: scale not given: the % may be the effect or the level left; outline: as §1
[16] = Selectivity index, ratio of CC50 for human HeLa Rh cells to EC50 for Rhinovirus B14 capsid infected in human HeLa Rh cells; format: toxicity, cell-based; settings: read-out: Ratio CC50/EC50
Outline: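 SI = CC₅₀/EC₅₀ for RV-B14 in HeLa Rh cells, both from the same 3-day 35 °C MTS CPE assay. CC₅₀ was obtained by light-microscope scoring of compound-treated uninfected cells, and EC₅₀ from MTS dose-response. Both values were derived by logarithmic interpolation and reported as median ± median absolute deviation.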

[17] = biological target: T1, VP1 capsid protein (Human rhinovirus sp.); assay: Inhibition of Rhinovirus B14 capsid infected in human HeLa Rh cells assessed as number of wells with full cytopathic effect at 4 times EC50 concentration after 1st passage measured after 3 days by MTS assay relative to control; format: cell-based; parameters: scale not given: the % may be the effect or the level left; outline: as §1
[18] = biological target: T1, VP1 capsid protein (Human rhinovirus sp.); assay: Inhibition of capsid of VP1 V191E mutant harboring Rhinovirus B14 assessed as reduction of virus induced cytopathic effect at 2 times EC50 concentration after 4th passage measured after 3 days by MTS assay
[19] = biological target: T1, VP1 capsid protein (Human rhinovirus sp.); assay: Inhibition of Rhinovirus B14 capsid infected in human HeLa Rh cells assessed as number of wells with full cytopathic effect at 2 times EC50 concentration after 4th passage measured after 3 days by MTS assay relative to control; format: cell-based; parameters: scale not given: the % may be the effect or the level left; outline: as §1
[20] = biological target: T1, VP1 capsid protein (Human rhinovirus sp.); assay: Inhibition of capsid of VP1 C199W mutant harboring Rhinovirus B14 assessed as reduction of virus induced cytopathic effect at 1 times EC50 concentration after 4th passage measured after 3 days by MTS assay
[21] = biological target: T1, VP1 capsid protein (Human rhinovirus sp.); assay: Inhibition of Rhinovirus B14 capsid infected in human HeLa Rh cells assessed as number of wells with full cytopathic effect at 2 times EC50 concentration after 1st passage measured after 3 days by MTS assay relative to control; format: cell-based; parameters: scale not given: the % may be the effect or the level left; outline: as §1

Cn1cc(-c2ccc(CC(O)c3ccc(-n4cccn4)cc3)c([N+](=O)[O-])c2)cn1 (racemic)
Activity [1]: 50%
CC50 at 72 h [2]: 247 to 1000 µM
Activity [3]: 0%
Activity [4]: 0%
Activity [5]: 0%
Activity [6]: 0%
inhibition [7]: Active
inhibition [8]: Active
inhibition [9]: inactive
Activity [10]: 0%
Activity [11]: inactive
Activity [12]: 0%
Activity [13]: 50%
Activity [14]: Active
Activity [15]: 0%
selectivity ratio [16]: 1240 to 5000
Activity [17]: 0%
inhibition [18]: inactive
Activity [19]: 50%
inhibition [20]: Active
Activity [21]: 0%
